Measurements collected from several papers.
Lines come from different studies, so protocols differ.
Target: Phosphorylase b kinase gamma catalytic chain, liver/testis isoform (PHKG2, Homo sapiens, UniProt P15735)
Sequence (P15735 1-406, as in one of the studies): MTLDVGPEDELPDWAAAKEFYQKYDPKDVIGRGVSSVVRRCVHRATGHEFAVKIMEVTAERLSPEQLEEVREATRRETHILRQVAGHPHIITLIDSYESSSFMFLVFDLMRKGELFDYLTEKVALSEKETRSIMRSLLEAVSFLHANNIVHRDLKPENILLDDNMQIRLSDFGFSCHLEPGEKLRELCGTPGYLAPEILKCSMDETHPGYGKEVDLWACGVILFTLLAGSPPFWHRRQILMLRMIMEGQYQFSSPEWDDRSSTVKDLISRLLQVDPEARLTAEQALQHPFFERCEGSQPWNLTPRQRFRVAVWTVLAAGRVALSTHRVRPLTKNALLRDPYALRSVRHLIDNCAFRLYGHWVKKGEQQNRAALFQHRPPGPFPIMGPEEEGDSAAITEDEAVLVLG

| Compound | effect on | mode | technique | cells | concentration | endpoint | result |
| --- | --- | --- | --- | --- | --- | --- | --- |
| CCN(CC)CCNC(=O)c1c(C)[nH]c(/C=C2\C(=O)Nc3ccc(F)cc32)c1C | enzyme activity | inhibitor | – | – | 0.3 µM | inhibition | 81% |
| COc1cccc2c(NCc3ccccc3)nc(-n3c(N)nc4ccccc43)nc12 | target engagement in cells | inhibitor | chemoproteomics | – | 20 mM | inhibition | 4.6% |
| CC(C)(O)[C@H]1CC[C@H](Nc2ccc3ncc(-c4cccc(C(F)(F)F)c4)n3n2)CC1 | enzyme activity | inhibitor | – | – | 1 µM | remaining activity | 99.4% |
| Nc1nc(Nc2ccc(S(N)(=O)=O)cc2)nn1C(=O)c1c(F)cccc1F | cell-free assay | – | – | – | 0.5 µM | remaining signal | 102% |
| Cc1cnc(NC2CCOCC2)nc1-n1cnc(C(=O)NC(CN)c2cc(F)cc(Cl)c2)c1 (stereo not shown) | enzyme activity | inhibitor | radiometric | – | 1 µM | remaining activity | 97% |
| NS(=O)(=O)c1cc(NC(=O)C2(c3ccccc3Cl)CC2)ccc1Oc1cccc(Cl)c1 | cell-free assay | – | competition with immobilised ligand | – | 1 µM | remaining binding | 100% |
| CC(C)(C)c1nc2c(s1)c1nc(N)ncc1c1ccc(NS(=O)(=O)c3c(F)cccc3F)c(F)c12 | enzyme activity | inhibitor | radiometric | – | 1 µM | remaining activity | 92% |
| c1ccc(CNc2nc(N3CCOc4ccccc43)nc3c2CCCC3)cc1 | target engagement in cells | inhibitor | chemoproteomics | – | 20 mM | inhibition | -2.7% |
| CC(=O)N1CCC(c2ccc(C(=O)NC(=N)N)cc2C(F)(F)F)CC1 | cell-free assay | – | competition with immobilised ligand | – | 1 µM | remaining binding | 100% |
| O=C(Nc1cnn(-c2csc(C(=O)NC3COC3)c2)c1)Nc1c(F)cccc1Cl | enzyme activity | inhibitor | – | – | 5 µM | remaining activity | 131% |
| CNCc1ccccc1-c1csc([C@H](C)Nc2nc(C)nc3cc(OC)c(OC)cc23)c1 | cell-free assay | – | competition with immobilised ligand | – | 1 µM | remaining binding | 100% |
| CS(=O)(=O)CCNCc1ccc(-c2ccc3ncnc(Nc4ccc(OCc5cccc(F)c5)c(Cl)c4)c3c2)o1 | cell-free assay | – | – | – | 0.5 µM | remaining signal | 99.5% |
| CCCCN(CCCC)C(=O)CN1C[C@H](c2cc(OC)c3c(c2)OCO3)[C@@H](C(=O)O)[C@@H]1CC(C)(C)CCC | cell-free assay | – | competition with immobilised ligand | – | 1 µM | remaining binding | 100% |
| COc1cc2c(Nc3ccc(Br)cc3F)ncnc2cc1OCC1CCN(C)CC1 | cell-free assay | – | – | – | 0.5 µM | remaining signal | 99.1% |
| CC/C(=N\NC(=O)NCc1cccc(O)c1)c1ccc(O)c(C)c1O | enzyme activity | inhibitor | – | – | 0.1 µM | inhibition | -2.9% |
| CCN1CCN(Cc2ccc(NC(=O)c3ccc(C)c(Oc4ccnc5[nH]ccc45)c3)cc2C(F)(F)F)CC1 | target engagement in cells | inhibitor | chemoproteomics | Huh-7 | 10 µM | inhibition | -12.3% |
| Cc1ccc(C(=O)Nc2ccc(CN3CCN(C)CC3)c(C(F)(F)F)c2)cc1C#Cc1cnc2cccnn12 | enzyme activity | inhibitor | – | – | 23.5 nM | remaining activity | 100% |
| CC(C)CC(=O)N1CCc2nc(-c3ccc(Br)cc3)nc(N(C)Cc3ccccc3)c2C1 | cell-free assay | – | competition with immobilised ligand | – | 0.1 µM | remaining binding | 100% |
| COc1cc2ncnc(Nc3ccc(Oc4ccccc4)c(C)c3C)c2cc1OC | enzyme activity | inhibitor | – | – | 1 µM | inhibition | 2% |
| Cc1ccc(Nc2nccc(N(C)c3ccc4c(C)n(C)nc4c3)n2)cc1S(N)(=O)=O | enzyme activity | inhibitor | – | – | 10 µM | inhibition | -2% |
| O=C1Nc2ccc(Cl)cc2C1=Cc1cc(Cl)c(O)c(Cl)c1 | cell-free assay | – | – | – | 0.5 µM | remaining signal | 98.4% |
| CCC(=O)N[C@H]1CC[C@@H](C(=O)N(C)c2ccc(-c3nc4ccccc4o3)cc2)C1 | cell-free assay | – | competition with immobilised ligand | – | 1 µM | remaining binding | 100% |
| Cc1ccc(NC(=O)c2ccc(C)c(C(F)(F)F)c2)cc1C#Cc1nn(C2CCC(O)CC2)c2ncnc(N)c12 (stereo not shown) | cell-free assay | – | – | – | 10 µM | remaining signal | 113% |
| CCc1ccccc1C(=O)Nc1n[nH]c2c(C)c(F)c(C3C(C#N)=C(C)N(C)C(C)=C3C#N)cc12 | cell-free assay | – | competition with immobilised ligand | – | 1 µM | remaining binding | 81% |
| Clc1ccc(Nc2nnc(Cc3ccncc3)c3ccccc23)cc1 | cell-free assay | – | – | – | 0.5 µM | remaining signal | 91.8% |
| Nc1ncnc2occ(-c3ccc(NC(=O)Nc4cc(C(F)(F)F)ccc4F)cc3)c12 | cell-free assay | inhibitor | – | – | 20 µM | remaining signal | 53% |
| O=C(Nc1cccnn1)N1CC(C/C=C/c2cncc(Oc3ccc(C(F)(F)F)cn3)n2)C1 | cell-free assay | – | competition with immobilised ligand | – | 1 µM | remaining binding | 100% |
| Cc1sc(C(=O)NC2COC2)cc1-n1cc(NC(=O)Nc2c(F)cccc2Cl)cn1 | enzyme activity | inhibitor | – | – | 10 µM | remaining activity | 88.5% |
